The record followed here is ChEMBL document CHEMBL1143592, “N-terminal sugar conjugation and C-terminal Thr-for-Thr(ol) exchange in radioiodinated Tyr3-octreotide: effect on cellular ligand trafficking in vitro and tumor accumulation in vivo” (J Med Chem, 2005).

Type in all cases: cell-based
Assay [1] concerns the target T1, Somatostatin receptor type 4 (Homo sapiens, UniProt P31391). The assay is described as follows: In vitro inhibition of [125I][Leu8,D-Trp22,Tyr25] somatostatin 28 binding to human somatostatin receptor type 4 expressed in CCL39 cells; (n=2). The procedure, abridged: (§1)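 Receptor autoradiography on sections of cell membrane pellets from CHO-K1 (sst1, sst5) or CCL39 (sst2–4) cells stably expressing the human subtype. Full displacement of [125I][Leu8,D-Trp22,Tyr25]somatostatin 28 by unlabeled peptide, 0.1–1000 nM, with somatostatin 28 run in parallel as control. IC50 derived by computer-assisted image analysis, quantified against cross-calibrated [125I] tissue standards.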

Assay [2] addresses T2, Somatostatin receptor type 1 (Homo sapiens, UniProt P30872). The assay is described as follows: In vitro inhibitory concentration against somatostatin receptor type 1 expressed in CHO-K1 cells using [125I][Leu8,D-Trp22,Tyr25] somatostatin 28 as radioligand; (n=2). In outline: as §1
Assay [3] deals with T3, Somatostatin receptor type 3 (Homo sapiens, UniProt P32745). The assay is described as follows: In vitro inhibition of [125I][Leu8,D-Trp22,Tyr25] somatostatin 28 binding to human somatostatin receptor type 3 expressed in CCL39 cells; (n=2). The procedure, abridged: as §1
T3 sequence (P32745 whole entry): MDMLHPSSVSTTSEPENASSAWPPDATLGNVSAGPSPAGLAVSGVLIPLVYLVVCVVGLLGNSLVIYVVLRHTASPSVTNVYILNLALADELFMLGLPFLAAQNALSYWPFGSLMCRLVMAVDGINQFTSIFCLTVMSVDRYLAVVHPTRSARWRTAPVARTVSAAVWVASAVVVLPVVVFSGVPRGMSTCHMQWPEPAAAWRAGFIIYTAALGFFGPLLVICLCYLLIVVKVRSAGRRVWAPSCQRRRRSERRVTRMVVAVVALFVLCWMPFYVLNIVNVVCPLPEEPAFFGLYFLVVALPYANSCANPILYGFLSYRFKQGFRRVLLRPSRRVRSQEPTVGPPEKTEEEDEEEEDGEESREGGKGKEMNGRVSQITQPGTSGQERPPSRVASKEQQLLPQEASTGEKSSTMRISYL
Assay [4] has as its target Somatostatin receptor type 2 (Homo sapiens, UniProt P30874). Nature of the assay: Relative effective concentration against human somatostatin receptor type 2 expressed in CHO cells; (n=3). The procedure, abridged: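 Dual-tracer internalization in CHO cells stably expressing N-terminally tagged hsst2 (90000–120000 cells/well, plated the day before). Acid wash at pH 5 removed surface-bound activity; nonspecific uptake was taken with 5 µM TOC; triplicates. EC50 is expressed relative to [125I]TOC.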

Assay [5] concerns the target T1, Somatostatin receptor type 4. Nature of the assay: In vitro inhibition of [125I][Leu8,D-Trp22,Tyr25] somatostatin 28 binding to human somatostatin receptor type 4 expressed in CCL39 cells; (n=5).
For assay [6], the target named is T2, Somatostatin receptor type 1. Nature of the assay: In vitro inhibition of [125I][Leu8,D-Trp22,Tyr25] somatostatin 28 binding to human somatostatin receptor type 1 expressed in CHO-K1 cells; (n=5).
The target in assay [7] is T3, Somatostatin receptor type 3. The assay is described as follows: In vitro inhibition of [125I][Leu8,D-Trp22,Tyr25] somatostatin 28 binding to human somatostatin receptor type 3 expressed in CCL39 cells; (n=5).
Assay [8] addresses T1, Somatostatin receptor type 4. The assay is described as follows: In vitro inhibition of [125I][Leu8,D-Trp22,Tyr25] somatostatin 28 binding to human somatostatin receptor type 4 expressed in CCL39 cells; (n=6).
The target in assay [9] is Somatostatin receptor type 5 (Homo sapiens, UniProt P35346). Nature of the assay: In vitro inhibition of [125I][Leu8,D-Trp22,Tyr25] somatostatin 28 binding to human somatostatin receptor type 5 expressed in CHO-K1 cells; (n=6).
Somatostatin receptor type 5, sequence (P35346 whole entry): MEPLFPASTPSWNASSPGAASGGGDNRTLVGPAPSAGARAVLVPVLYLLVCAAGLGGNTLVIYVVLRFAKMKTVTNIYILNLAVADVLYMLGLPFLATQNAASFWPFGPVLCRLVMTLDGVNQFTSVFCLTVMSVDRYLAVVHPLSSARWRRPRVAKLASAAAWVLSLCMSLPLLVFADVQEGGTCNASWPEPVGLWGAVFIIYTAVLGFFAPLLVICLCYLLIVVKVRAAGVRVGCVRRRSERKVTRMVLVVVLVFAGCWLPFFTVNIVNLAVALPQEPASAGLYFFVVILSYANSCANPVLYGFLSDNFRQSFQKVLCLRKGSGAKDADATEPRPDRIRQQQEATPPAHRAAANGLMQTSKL
The target in assay [10] is T3, Somatostatin receptor type 3. The assay is described as follows: In vitro inhibition of [125I][Leu8,D-Trp22,Tyr25] somatostatin 28 binding to human somatostatin receptor type 3 expressed in CCL39 cells; (n=4). The procedure, abridged: as §1
For assay [11], the target named is T2, Somatostatin receptor type 1. The assay is described as follows: In vitro inhibition of [125I][Leu8,D-Trp22,Tyr25] somatostatin 28 binding to human somatostatin receptor type 1 expressed in CHO-K1 cells; (n=7). The procedure, abridged:
as §1

Somatostatin receptor type 2, sequence (P30874 whole entry): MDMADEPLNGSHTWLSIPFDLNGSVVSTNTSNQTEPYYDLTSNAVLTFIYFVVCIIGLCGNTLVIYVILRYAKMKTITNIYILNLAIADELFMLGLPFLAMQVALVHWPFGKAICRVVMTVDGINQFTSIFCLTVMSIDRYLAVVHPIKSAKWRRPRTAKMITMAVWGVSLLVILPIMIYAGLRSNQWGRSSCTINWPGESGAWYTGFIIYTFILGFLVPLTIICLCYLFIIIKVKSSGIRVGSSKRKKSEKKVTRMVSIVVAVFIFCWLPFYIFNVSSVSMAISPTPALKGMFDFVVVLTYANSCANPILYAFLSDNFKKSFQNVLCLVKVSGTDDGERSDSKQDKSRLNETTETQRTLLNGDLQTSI
T1 sequence (P31391 whole entry): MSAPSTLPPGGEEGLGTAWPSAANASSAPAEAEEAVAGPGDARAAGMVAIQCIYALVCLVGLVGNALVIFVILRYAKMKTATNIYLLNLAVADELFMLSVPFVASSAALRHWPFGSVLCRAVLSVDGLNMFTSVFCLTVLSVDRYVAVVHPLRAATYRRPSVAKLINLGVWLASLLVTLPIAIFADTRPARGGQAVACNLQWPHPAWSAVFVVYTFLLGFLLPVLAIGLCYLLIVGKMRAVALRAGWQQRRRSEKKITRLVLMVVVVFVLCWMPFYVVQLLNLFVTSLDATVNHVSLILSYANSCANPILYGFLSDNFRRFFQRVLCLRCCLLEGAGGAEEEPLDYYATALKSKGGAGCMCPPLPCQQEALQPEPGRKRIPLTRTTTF
T2 sequence (P30872 whole entry): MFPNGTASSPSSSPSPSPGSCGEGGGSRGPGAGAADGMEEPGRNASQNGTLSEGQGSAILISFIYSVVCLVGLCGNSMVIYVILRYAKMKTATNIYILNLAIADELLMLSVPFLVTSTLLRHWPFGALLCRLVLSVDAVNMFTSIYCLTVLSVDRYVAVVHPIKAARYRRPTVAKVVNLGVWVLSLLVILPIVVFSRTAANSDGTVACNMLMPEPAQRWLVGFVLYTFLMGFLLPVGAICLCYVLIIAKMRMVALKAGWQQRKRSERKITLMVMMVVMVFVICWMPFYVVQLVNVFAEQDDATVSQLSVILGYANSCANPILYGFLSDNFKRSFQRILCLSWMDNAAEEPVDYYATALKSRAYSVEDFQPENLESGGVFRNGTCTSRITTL

For `C[C@H](O)[C@@H](CO)NC(=O)[C@@H]1CSSC[C@H](NC(=O)[C@H](N)Cc2ccccc2)C(=O)N[C@@H](Cc2ccc(O)cc2)C(=O)N[C@H](Cc2c[nH]c3ccccc23)C(=O)N[C@@H](CCCCN)C(=O)N[C@@H]([C@@H](C)O)C(=O)N1`, the IC50 in assay [1] is 346 nM; in assay [2], greater than 1000 nM; in assay [3], 330 nM.

With `C[C@@H](O)[C@H](CO)NC(=O)[C@@H]1CSSC[C@H](NC(=O)[C@@H](Cc2ccccc2)NC[C@]2(O)OC[C@H](O)[C@@H](O[C@@H]3O[C@@H](CO)[C@@H](O)[C@H](O)[C@@H]3O)[C@@H]2O)C(=O)N[C@@H](Cc2ccc(O)c([123I])c2)C(=O)N[C@H](Cc2c[nH]c3ccccc23)C(=O)N[C@@H](CCCCN)C(=O)N[C@@H]([C@@H](C)O)C(=O)N1`, in assay [4] (cho), the EC50 is 1.12 nM.

Regarding `C[C@@H](O)[C@H](NC(=O)[C@@H]1CSSC[C@H](NC(=O)[C@@H](Cc2ccccc2)NC[C@]2(O)OC[C@H](O)[C@@H](O[C@@H]3O[C@@H](CO)[C@@H](O[C@@H]4O[C@@H](CO)[C@@H](O)[C@H](O)[C@@H]4O)[C@H](O)[C@@H]3O)[C@@H]2O)C(=O)N[C@@H](Cc2ccc(O)c([123I])c2)C(=O)N[C@H](Cc2c[nH]c3ccccc23)C(=O)N[C@@H](CCCCN)C(=O)N[C@@H]([C@@H](C)O)C(=O)N1)C(=O)O`, in assay [4] (cho), the response was half-maximal at 1.81 nM (EC50).

In the case of `C[C@H](O)[C@@H](CO)NC(=O)[C@@H]1CSSC[C@H](NC(=O)[C@H](N)Cc2ccccc2)C(=O)N[C@@H](Cc2ccc(O)c(I)c2)C(=O)N[C@H](Cc2c[nH]c3ccccc23)C(=O)N[C@@H](CCCCN)C(=O)N[C@@H]([C@@H](C)O)C(=O)N1`, the IC50 is 729 nM in assay [5], greater than 1000 nM in assay [6] and 186 nM in assay [7].

For the molecule `C[C@@H](O)[C@@H]1NC(=O)[C@H](CCCCN)NC(=O)[C@@H](Cc2c[nH]c3ccccc23)NC(=O)[C@H](Cc2ccc(O)cc2)NC(=O)[C@@H](NC(=O)[C@@H](Cc2ccccc2)NC(=O)CN2CCN(CC(=O)O)CCN(CC(=O)O)CCN(CC(=O)O)CC2)CSSC[C@@H](C(=O)N[C@H](CO)[C@@H](C)O)NC1=O` [EDOTREOTIDE], the IC50 was greater than 1000 nM in assay [8], 393 nM in [9], 880 nM in assay [10] and greater than 10000 nM in assay [11].

The molecule `C[C@@H](O)[C@H](CO)NC(=O)[C@@H]1CSSC[C@H](NC(=O)[C@@H](Cc2ccccc2)NC[C@]2(O)OC[C@H](O)[C@@H](O[C@@H]3O[C@@H](CO)[C@@H](O[C@@H]4O[C@@H](CO)[C@@H](O)[C@H](O)[C@@H]4O)[C@H](O)[C@@H]3O)[C@@H]2O)C(=O)N[C@@H](Cc2ccc(O)c([123I])c2)C(=O)N[C@H](Cc2c[nH]c3ccccc23)C(=O)N[C@@H](CCCCN)C(=O)N[C@@H]([C@@H](C)O)C(=O)N1` yielded an EC50 in assay [4] (cho) of 1.01 nM.

`C[C@@H](O)[C@H](NC(=O)[C@@H]1CSSC[C@H](NC(=O)[C@@H](Cc2ccccc2)NC[C@]2(O)OC[C@H](O)[C@@H](O[C@@H]3O[C@@H](CO)[C@@H](O)[C@H](O)[C@@H]3O)[C@@H]2O)C(=O)N[C@@H](Cc2ccc(O)c([123I])c2)C(=O)N[C@H](Cc2c[nH]c3ccccc23)C(=O)N[C@@H](CCCCN)C(=O)N[C@@H]([C@@H](C)O)C(=O)N1)C(=O)O`: the EC50 in assay [4] (cho) is 2.13 nM.

`C[C@@H](O)[C@H](NC(=O)[C@@H]1CSSC[C@H](NC(=O)[C@H](N)Cc2ccccc2)C(=O)N[C@@H](Cc2ccc(O)c([123I])c2)C(=O)N[C@H](Cc2c[nH]c3ccccc23)C(=O)N[C@@H](CCCCN)C(=O)N[C@@H]([C@@H](C)O)C(=O)N1)C(=O)O` returned an EC50 in assay [4] of 1.7 nM.

The molecule `C[C@@H](O)[C@H](CO)NC(=O)[C@@H]1CSSC[C@H](NC(=O)[C@H](N)Cc2ccccc2)C(=O)N[C@@H](Cc2ccc(O)c([125I])c2)C(=O)N[C@H](Cc2c[nH]c3ccccc23)C(=O)N[C@@H](CCCCN)C(=O)N[C@@H]([C@@H](C)O)C(=O)N1` came in with an EC50 in [4] (cho) of 1 nM.

In general, IC50 refers to the point on the concentration scale where inhibition reaches its midpoint. By EC50 is commonly meant the concentration at which the effect is half-maximal. Read a high EC50 as weaker potency.
